Results as given in paper PMC8637866 (RSC Chemical Biology, 2021).
No end group written: not given here.

Tests used:
PTHR1-6E = target: T1, PTHR1-6E (Homo sapiens, UniProt Q03431, A83I/D81R/G76A/K80A/K82Q/P78E/R79L/S71Q/S73D/S75E/T74Q); assay: cAMP response; assay type: cell-based
T1 sequence (Q03431 23-593 S71Q/S73D/T74Q/S75E/G76A/P78E/R79L/K80A/D81R/K82Q/A83I limits assumed): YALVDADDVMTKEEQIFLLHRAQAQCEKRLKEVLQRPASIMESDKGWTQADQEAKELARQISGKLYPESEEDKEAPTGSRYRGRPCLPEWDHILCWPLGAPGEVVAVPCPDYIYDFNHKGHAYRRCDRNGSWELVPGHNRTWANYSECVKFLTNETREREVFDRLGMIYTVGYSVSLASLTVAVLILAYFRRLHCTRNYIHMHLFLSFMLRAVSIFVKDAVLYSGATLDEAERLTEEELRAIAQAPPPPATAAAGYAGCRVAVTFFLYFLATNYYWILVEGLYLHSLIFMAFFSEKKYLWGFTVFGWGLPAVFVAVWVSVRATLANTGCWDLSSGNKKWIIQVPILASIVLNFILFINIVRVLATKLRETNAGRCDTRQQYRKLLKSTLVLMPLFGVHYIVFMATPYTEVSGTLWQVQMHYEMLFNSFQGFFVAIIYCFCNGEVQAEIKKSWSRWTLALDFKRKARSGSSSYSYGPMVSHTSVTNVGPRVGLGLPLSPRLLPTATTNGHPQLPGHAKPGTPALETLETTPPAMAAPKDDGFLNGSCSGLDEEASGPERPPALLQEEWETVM
Procedure, shortened: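 HEK293 cells stably expressing PTHR1 carrying the 6E tag plus a cAMP-responsive luciferase (Glosensor) were treated with graded concentrations of VHH–PTH1–11 conjugates. cAMP was read as luminescence. EC50 came from a sigmoidal dose–response fit with variable slope, using replicate wells per experiment and three independent experiments.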

PTHR1-6E-HEK cells = assay: Flow cytometry binding of VHH–biotin–PTH conjugates to PTHR1-6E-HEK cells; parameters: species or system human
Procedure, shortened: (§1)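 Adherent cells were detached with trypsin, washed, resuspended in PBS, and stained for 1 h on ice with graded concentrations of biotin-labelled VHH–PTH1–11 conjugates. Cells were washed, stained with streptavidin–PE, and analysed by flow cytometry. Line 1 used PTHR1-6E-HEK cells (HEK293 expressing PTHR1 with the 6E tag in the extracellular domain); line 2 used parental HEK293 cells. Median fluorescence intensity was fitted to sigmoidal curves, with maximal staining expressed relative to the MHC-I conjugate; three independent experiments.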

neg-HEK cells = assay: Flow cytometry binding of VHH–biotin–PTH conjugates to neg-HEK cells; details: for EC50: read-out: Binding EC50, Neg-HEK, 1 h on ice, streptavidin–PE, flow cytometry (MFI), mean of three independent experiments
Procedure, shortened: as §1

human PTHR1 = assay: cAMP stimulation by PTH1–34 CLAMPs on receptor cells; assay type: cell-based; details: HEK293 cells (receptor cells) that express human PTHR1; Fig. 5 (legend: PTHR1-6E-HEK)

Row | Compound | cAMP stimulation compared with PTH1–34 (in words) (human PTHR1) | EC50 (neg-HEK cells) | other results
1 | CC[C@H](C)[C@H](NC(=O)[C@H](CCC(=O)O)NC(=O)[C@H](CO)NC(=O)[C@@H](NC(=O)[C@@H](N)CO)C(C)C)C(=O)N[C@@H](CCC(N)=O)C(=O)N[C@@H](CC(C)C)C(=O)N[C@@H](CCSC)C(=O)N[C@@H](Cc1c[nH]cn1)C(=O)N[C@@H](CC(N)=O)C(=O)N[C@@H](CC(C)C)C(=O)NCC(=O)N[C@@H](CCCCN)C(=O)N[C@@H](Cc1c[nH]cn1)C(=O)N[C@@H](CC(C)C)C(=O)N[C@@H](CC(N)=O)C(=O)N[C@@H](CO)C(=O)N[C@@H](CCSC)C(=O)N[C@@H](CCC(=O)O)C(=O)N[C@@H](CCCNC(=N)N)C(=O)N[C@H](C(=O)N[C@@H](CCC(=O)O)C(=O)N[C@@H](Cc1c[nH]c2ccccc12)C(=O)N[C@@H](CC(C)C)C(=O)N[C@@H](CCCNC(=N)N)C(=O)N[C@@H](CCCCN)C(=O)N[C@@H](CCCCN)C(=O)N[C@@H](CC(C)C)C(=O)N[C@@H](CCC(N)=O)C(=O)N[C@@H](CC(=O)O)C(=O)N[C@H](C(=O)N[C@@H](Cc1c[nH]cn1)C(=O)N[C@@H](CC(N)=O)C(=O)N[C@@H](Cc1ccccc1)C(=O)N[C@@H](CS)C(N)=O)C(C)C)C(C)C [PTH1–34, reference compound] | – | – | EC50 (PTHR1-6E): 0.18 nM
2 | VHH6E–PTH1–11: conjugate of VHH6E (binds UBC6E epitope tag), biotin and PTH1–11 (SVSEIQLMHNL; also: conjugated to VHH6E nanobody and biotin; UniProt P01270 32-42, looked up, fragment) | – | – | staining signal compared with VHHMHC-I (in words) (PTHR1-6E-HEK cells): stronger signal than staining with VHHMHC-I; maximal staining (in words) (neg-HEK cells; HEK-neg cells): a The maximal staining for VHH6E–PTH1–11 on HEK-neg cells was very weak, so binding EC50 values were not determined (ND).
3 | VHHGFP–PTH1–34: CLAMP of PTH1–34 conjugated to VHH that targets GFP (SVSEIQLMHNLGKHLNSMERVEWLRKKLQDVHNF; also: conjugated to anti-GFP VHH (with biotin); UniProt P01270 32-65, looked up, fragment) | performed similarly to PTH1–34 itself | – | –
4 | VHHMHC-II–PTH1–34: CLAMP of PTH1–34 conjugated to VHH that targets murine MHC-II (SVSEIQLMHNLGKHLNSMERVEWLRKKLQDVHNF; Parathyroid hormone conjugated to anti-MHC-II VHH; UniProt P01270 32-65, looked up, fragment) | performed similarly to PTH1–34 itself | – | –
5 | VHHMHC-I–PTH1–11: conjugate of VHHMHC-I (targets human β2-microglobulin, previously Nb30), biotin and PTH1–11 (SVSEIQLMHNL; also: conjugated to anti-β2-microglobulin VHH and biotin; UniProt P01270 32-42, looked up, fragment) | – | 4.3 nM | stimulation of cAMP responses (in words) (PTHR1-6E; PTHR1-6E-HEK cells, Fig. 2e and Table 1): essentially inactive in stimulating cAMP responses
6 | VHHa5b1–PTH1–11: conjugate of VHHα5β1 (targets integrin α5β1), biotin and PTH1–11 (SVSEIQLMHNL; also: conjugated to anti-integrin α5β1 VHH and biotin; UniProt P01270 32-42, looked up, fragment) | – | 3 nM | –
